According to ChEMBL document CHEMBL1141480 (Bioorg Med Chem Lett, 2008):
Values after ≈ are worked out from the molar mass of the structure shown.

Key:
Fibroblast = assay: Accumulation of intracellular type I collagen in human dermal fibroblast upto 10 uM; format: functional
In short: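 Primary human dermal fibroblasts were grown in 3-D collagen gel, with inhibitors present for the final 3 days at concentrations up to 10 µM. Cells were freed from the gel with collagenase, fixed and permeabilized. Intracellular type I collagen was stained with an anti-type I collagen mAb plus a FITC-labelled secondary antibody and quantified by flow cytometry.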

[1] = Clearance in monkey; format: ADME, organism-based, Macaca mulatta; conditions: rhesus monkey, in vivo
Osteoclast = assay: Inhibition of bone resorption in rabbit osteoclast; conditions: Oryctolagus cuniculus
Cathepsin K [2] = biological target: T1, Cathepsin K (Oryctolagus cuniculus, UniProt P43236); assay: Inhibition of rabbit cathepsin K
T1 sequence (P43236 whole entry): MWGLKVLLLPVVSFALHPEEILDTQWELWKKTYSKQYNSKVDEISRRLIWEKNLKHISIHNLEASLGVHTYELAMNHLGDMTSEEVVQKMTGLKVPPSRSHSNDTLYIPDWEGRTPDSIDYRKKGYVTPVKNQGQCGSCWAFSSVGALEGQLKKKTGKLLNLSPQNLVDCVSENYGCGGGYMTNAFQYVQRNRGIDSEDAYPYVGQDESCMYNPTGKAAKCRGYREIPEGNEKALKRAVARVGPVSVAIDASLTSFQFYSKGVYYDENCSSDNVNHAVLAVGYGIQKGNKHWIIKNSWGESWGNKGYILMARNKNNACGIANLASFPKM

[3] = Half life in monkey; format: ADME, organism-based, Macaca mulatta; conditions: rhesus monkey, in vivo
Cathepsin K [4] = biological target: Cathepsin K (Homo sapiens, UniProt P43235); assay: Inhibition of humanized rabbit cathepsin K
Procathepsin L [5] = biological target: T2, Procathepsin L (Homo sapiens, UniProt P07711); assay: Inhibition of cathepsin L
T2 sequence (P07711 whole entry): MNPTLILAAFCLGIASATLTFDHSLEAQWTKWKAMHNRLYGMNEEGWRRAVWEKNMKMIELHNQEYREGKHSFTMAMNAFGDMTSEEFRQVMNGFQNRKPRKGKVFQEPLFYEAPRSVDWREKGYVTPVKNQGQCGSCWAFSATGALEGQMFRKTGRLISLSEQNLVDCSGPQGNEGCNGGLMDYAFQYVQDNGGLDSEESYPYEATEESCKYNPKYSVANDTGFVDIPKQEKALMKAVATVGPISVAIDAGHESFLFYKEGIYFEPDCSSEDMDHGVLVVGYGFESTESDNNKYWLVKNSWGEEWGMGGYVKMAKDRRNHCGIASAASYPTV
In short: (§1)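 Purified human cathepsin enzymes, with assay conditions per an earlier report. Read-out is IC50; standard deviations were typically within 35% of the IC50.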

Cathepsin S [6] = biological target: T3, Cathepsin S (Homo sapiens, UniProt P25774); assay: Inhibition of cathepsin S; in short: as §1
T3 sequence (P25774 whole entry): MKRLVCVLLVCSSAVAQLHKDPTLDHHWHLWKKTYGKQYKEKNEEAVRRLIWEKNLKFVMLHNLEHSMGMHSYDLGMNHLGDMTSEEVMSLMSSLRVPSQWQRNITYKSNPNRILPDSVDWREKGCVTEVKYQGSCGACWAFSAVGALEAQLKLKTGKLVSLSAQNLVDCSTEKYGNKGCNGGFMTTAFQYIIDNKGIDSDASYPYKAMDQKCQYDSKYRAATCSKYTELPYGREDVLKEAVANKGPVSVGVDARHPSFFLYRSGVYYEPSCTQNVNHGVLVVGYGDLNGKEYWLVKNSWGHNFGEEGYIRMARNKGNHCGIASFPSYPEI

Cathepsin B [7] = biological target: T4, Cathepsin B (Homo sapiens, UniProt P07858); assay: Inhibition of cathepsin B; in short: as §1
Cathepsin F = biological target: T5, Cathepsin F (Homo sapiens, UniProt Q9UBX1); assay: Inhibition of cathepsin F; in short: as §1
T5 sequence (Q9UBX1 whole entry): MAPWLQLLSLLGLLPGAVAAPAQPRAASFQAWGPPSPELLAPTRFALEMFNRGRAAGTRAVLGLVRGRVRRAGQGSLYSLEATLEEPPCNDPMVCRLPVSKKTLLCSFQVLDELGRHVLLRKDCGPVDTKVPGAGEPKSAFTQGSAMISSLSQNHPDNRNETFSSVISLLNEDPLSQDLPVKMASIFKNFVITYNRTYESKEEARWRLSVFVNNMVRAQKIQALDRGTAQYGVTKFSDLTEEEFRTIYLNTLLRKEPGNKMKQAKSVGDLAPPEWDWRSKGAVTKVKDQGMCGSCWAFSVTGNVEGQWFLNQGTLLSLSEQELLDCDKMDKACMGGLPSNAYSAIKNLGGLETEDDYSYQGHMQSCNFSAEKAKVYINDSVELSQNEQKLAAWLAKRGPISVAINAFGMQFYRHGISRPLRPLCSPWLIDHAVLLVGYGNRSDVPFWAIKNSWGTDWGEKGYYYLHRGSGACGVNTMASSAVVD

Canis familiaris = assay: Volume of distribution at steady state in dog at 5 mg/kg, po; format: ADME, organism-based, Canis lupus familiaris; design: dose 5 mg/kg, route oral; conditions: in vivo
Rattus norvegicus = assay: Volume of distribution at steady state in rat at 10 mg/kg, po; format: ADME, organism-based; design: dose 10 mg/kg, route oral; conditions: in vivo
Cathepsin S [8] = biological target: T3, Cathepsin S; assay: Inhibition of cathepsin S in human ramos cells; format: cell-based
In short: (§2)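 Whole-cell enzyme occupancy assays run as previously described: human HepG2 cells for cathepsin B and L, and Ramos cells for cathepsin S. Read-out is IC50.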

[9] = Inhibition of antigen presenting mouse B cells; format: functional, cell-based
[10] = Clearance in dog at 5 mg/kg, po; format: ADME, organism-based, Canis lupus familiaris; design: dose 5 mg/kg, route oral; conditions: in vivo
[11] = Oral bioavailability in dog at 5 mg/kg; format: ADME, organism-based, Canis lupus familiaris; conditions: in vivo
[12] = Half life in dog at 5 mg/kg, po; format: ADME, organism-based, Canis lupus familiaris; design: dose 5 mg/kg, route oral; conditions: in vivo
Cathepsin B [13] = biological target: T4, Cathepsin B; assay: Inhibition of cathepsin B in human HepG2 cells; format: cell-based; in short: as §2
[14] = Half life in rat at 10 mg/kg, po; format: ADME, organism-based; design: dose 10 mg/kg, route oral; conditions: in vivo
Pro-cathepsin H = biological target: T6, Pro-cathepsin H (Homo sapiens, UniProt P09668); assay: Inhibition of cathepsin H; in short: as §1
T6 sequence (P09668 whole entry): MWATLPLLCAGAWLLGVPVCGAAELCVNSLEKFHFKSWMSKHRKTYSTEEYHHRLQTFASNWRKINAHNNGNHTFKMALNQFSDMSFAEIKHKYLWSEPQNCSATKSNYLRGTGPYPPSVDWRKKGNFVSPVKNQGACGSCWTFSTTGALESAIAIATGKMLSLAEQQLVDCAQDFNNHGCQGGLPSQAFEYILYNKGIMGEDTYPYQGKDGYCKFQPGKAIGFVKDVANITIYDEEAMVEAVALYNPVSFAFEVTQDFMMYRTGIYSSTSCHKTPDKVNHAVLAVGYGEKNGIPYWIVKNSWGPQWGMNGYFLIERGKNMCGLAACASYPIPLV

Rhesus monkey = assay: Volume of distribution at steady state in rhesus monkey at 5 mg/kg, po; format: ADME, organism-based, Macaca mulatta; design: dose 5 mg/kg, route oral; conditions: in vivo
[15] = Half life in rhesus monkey at 5 mg/kg, po; format: ADME, organism-based, Macaca mulatta; design: dose 5 mg/kg, route oral; conditions: in vivo
Cathepsin L2 = biological target: T7, Cathepsin L2 (Homo sapiens, UniProt O60911); assay: Inhibition of cathepsin V; in short: as §1
T7 sequence (O60911 whole entry): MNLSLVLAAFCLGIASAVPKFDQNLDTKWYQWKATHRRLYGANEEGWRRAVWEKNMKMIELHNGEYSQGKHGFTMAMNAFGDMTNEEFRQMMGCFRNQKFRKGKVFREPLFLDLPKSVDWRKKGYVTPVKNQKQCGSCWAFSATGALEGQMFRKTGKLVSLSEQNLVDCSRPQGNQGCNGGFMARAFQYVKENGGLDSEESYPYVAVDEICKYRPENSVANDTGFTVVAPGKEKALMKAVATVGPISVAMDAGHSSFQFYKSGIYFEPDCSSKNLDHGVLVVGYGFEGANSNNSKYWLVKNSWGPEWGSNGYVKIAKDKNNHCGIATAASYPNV

[16] = Metabolic stability in dog hepatocyte at 20 uM after 2 hrs assessed as recovery of parent compound; format: ADME, cell-based, Canis lupus familiaris; conditions: hepatocytes, read-out: Stability
Cathepsin Z = Cathepsin Z (Homo sapiens, UniProt Q9UBR2); assay: Inhibition of cathepsin Z
Sequence of Cathepsin Z (Q9UBR2 whole entry): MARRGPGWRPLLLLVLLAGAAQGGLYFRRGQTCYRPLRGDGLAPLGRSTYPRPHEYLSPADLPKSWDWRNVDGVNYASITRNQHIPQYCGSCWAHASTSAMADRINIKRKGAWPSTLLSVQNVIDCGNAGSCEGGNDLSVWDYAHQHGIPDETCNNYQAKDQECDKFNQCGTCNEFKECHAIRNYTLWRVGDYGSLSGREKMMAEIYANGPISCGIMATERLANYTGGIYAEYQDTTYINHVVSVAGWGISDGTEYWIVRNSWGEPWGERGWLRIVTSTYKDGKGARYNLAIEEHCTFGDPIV

[17] = Clearance in rat at 10 mg/kg, po; format: ADME, organism-based; design: dose 10 mg/kg, route oral; conditions: in vivo
[18] = Metabolic stability in human hepatocyte at 20 uM after 2 hrs assessed as recovery of parent compound; format: ADME, cell-based; conditions: hepatocytes, read-out: Stability
Cathepsin K [19] = biological target: T8, Cathepsin K (Homo sapiens, UniProt P43235); assay: Inhibition of human cathepsin K
T8 sequence (P43235 whole entry): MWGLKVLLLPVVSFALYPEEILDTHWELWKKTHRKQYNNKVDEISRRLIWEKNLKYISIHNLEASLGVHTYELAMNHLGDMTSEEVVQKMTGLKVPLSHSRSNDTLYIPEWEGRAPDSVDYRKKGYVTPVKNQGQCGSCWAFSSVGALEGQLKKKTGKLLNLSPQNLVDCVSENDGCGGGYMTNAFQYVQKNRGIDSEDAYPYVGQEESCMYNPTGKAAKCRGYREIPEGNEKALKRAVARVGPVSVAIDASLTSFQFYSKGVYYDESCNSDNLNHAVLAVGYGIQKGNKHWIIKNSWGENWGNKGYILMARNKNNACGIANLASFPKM

[20] = Clearance in rhesus monkey at 5 mg/kg, po; format: ADME, organism-based, Macaca mulatta; design: dose 5 mg/kg, route oral; conditions: in vivo
[21] = Oral bioavailability in rhesus monkey at 5 mg/kg; format: ADME, organism-based, Macaca mulatta; conditions: in vivo
Splenocyte = assay: Inhibition of MHC 2 invariant chain iip10 in mouse splenocytes; format: functional, cell-based
[22] = Metabolic stability in rhesus monkey hepatocyte at 20 uM after 2 hrs assessed as recovery of parent compound; format: ADME, cell-based, Macaca mulatta; conditions: hepatocytes, read-out: Stability
Dipeptidyl peptidase 1 = Dipeptidyl peptidase 1 (Homo sapiens, UniProt P53634); assay: Inhibition of cathepsin C; in short: as §1
Sequence of Dipeptidyl peptidase 1 (P53634 25-134 limits assumed): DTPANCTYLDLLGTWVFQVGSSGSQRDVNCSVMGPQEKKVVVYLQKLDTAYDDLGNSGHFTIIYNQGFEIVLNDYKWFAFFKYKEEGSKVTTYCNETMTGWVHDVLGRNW
Sequence of Dipeptidyl peptidase 1 (P53634 231-394 limits assumed): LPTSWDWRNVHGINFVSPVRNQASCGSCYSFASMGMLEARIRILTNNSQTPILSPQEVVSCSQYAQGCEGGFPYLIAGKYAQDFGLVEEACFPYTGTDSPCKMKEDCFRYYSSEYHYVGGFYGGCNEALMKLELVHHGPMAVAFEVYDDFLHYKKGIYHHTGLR
Sequence of Dipeptidyl peptidase 1 (P53634 395-463 limits assumed): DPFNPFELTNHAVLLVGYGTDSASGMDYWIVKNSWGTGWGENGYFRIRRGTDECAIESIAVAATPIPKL

[23] = Oral bioavailability in rat at 10 mg/kg; format: ADME, organism-based; conditions: in vivo
Procathepsin L [24] = biological target: T2, Procathepsin L; assay: Inhibition of cathepsin L in human HepG2 cells; format: cell-based

Structure (SMILES): CCCN1CCN(c2ccc(C(=O)NC3(C(=O)NCC#N)CCCCC3)cc2)CC1 [BALICATIB]
- Activity (Fibroblast): 3

Structure (SMILES): CC(C)C[C@H](N[C@@H](c1ccc(-c2ccc(S(C)(=O)=O)cc2)cc1)C(F)(F)F)C(=O)NCC#N
- clearance [1]: 7.5 mL/min/kg
- IC50 (Osteoclast): 13 nM
- IC50 (Cathepsin K [2]): 0.8 nM
- half-life [3]: 2 h
- IC50 (Cathepsin K [4]): 0.2 nM

Structure (SMILES): CC(C)C[C@H](N[C@@H](c1ccc(-c2ccc(S(C)(=O)=O)cc2)cc1)C(F)(F)F)C(=O)N[C@H](C#N)Cc1ccccc1
- IC50 (Procathepsin L [5]): 67 nM
- IC50 (Cathepsin S [6]): 38 nM
- IC50 (Cathepsin B [7]): 953 nM
- IC50 (Cathepsin K [4]): 0.6 nM

Structure (SMILES): CC(C)C[C@H](N[C@@H](c1ccc(-c2ccc(S(C)(=O)=O)cc2)cc1)C(F)(F)F)C(=O)N[C@@H](C#N)Cc1ccccc1
- IC50 (Procathepsin L [5]): 2940 nM
- IC50 (Cathepsin S [6]): 2830 nM
- IC50 (Cathepsin B [7]): > 10000 nM
- IC50 (Cathepsin K [4]): 5.1 nM

Structure (SMILES): CC(C)C[C@H](N[C@@H](c1ccc(-c2ccc(S(C)(=O)=O)cc2)cc1)C(F)(F)F)C(=O)NC(C#N)c1ccccc1 (mixture of isomers)
- IC50 (Procathepsin L [5]): 667 nM
- IC50 (Cathepsin S [6]): 217 nM
- IC50 (Cathepsin B [7]): 3450 nM
- IC50 (Cathepsin K [4]): 0.6 nM

Structure (SMILES): CC(C)C[C@H](N[C@@H](c1ccc(-c2ccc(S(C)(=O)=O)cc2)cc1)C(F)(F)F)C(=O)NC(C)(C)C#N
- IC50 (Procathepsin L [5]): > 10000 nM
- IC50 (Cathepsin S [6]): 2490 nM
- IC50 (Cathepsin B [7]): > 10000 nM
- IC50 (Cathepsin K [4]): 4 nM

Structure (SMILES): CC(C)(F)C[C@H](N[C@@H](c1ccc(-c2ccc(S(C)(=O)=O)cc2)cc1)C(F)(F)F)C(=O)NC1(C#N)CC1 [ODANACATIB]
- IC50 (Cathepsin F): 795 nM
- IC50 (Procathepsin L [5]): 3000 nM
- Vdss (Canis familiaris): 0.6 L/kg
- IC50 (Cathepsin S [6]): 60 nM
- Vdss (Rattus norvegicus): 1.1 L/kg
- IC50 (Cathepsin S [8]): 45 nM
- IC50 [9]: 1500 nM
- CL/F [10]: 0.13 mL/min/kg
- bioavailability [11]: 6%
- half-life [12]: 57 h
- IC50 (Cathepsin B [13]): 1050 nM
- half-life [14]: 6 h
- IC50 (Pro-cathepsin H): > 10000 nM
- Vdss (Rhesus monkey): 1.6 L/kg
- IC50 (Osteoclast): 23 nM
- IC50 (Cathepsin K [2]): 1 nM
- half-life [15]: 18 h
- IC50 (Cathepsin L2): 762 nM
- remaining at 2 h, 20 µM [16]: > 99%
- IC50 (Cathepsin Z): > 10000 nM
- CL/F [17]: 2 mL/min/kg
- remaining at 2 h, 20 µM [18]: > 99%
- IC50 (Cathepsin K [19]): 0.2 nM
- CL/F [20]: 6.1 mL/min/kg
- bioavailability [21]: 7%
- MIC (Splenocyte): 1 µM (≈ 0.526 µg/mL)
- remaining at 2 h, 20 µM [22]: 98%
- IC50 (Dipeptidyl peptidase 1): > 10000 nM
- bioavailability [23]: 8%
- IC50 (Cathepsin B [7]): 1030 nM
- IC50 (Procathepsin L [24]): 4840 nM
- IC50 (Cathepsin K [4]): 0.2 nM

Structure (SMILES): CC(C)C[C@H](NC(=O)c1cc2ccccc2o1)C(=O)N[C@H]1CC[C@@H](C)N(S(=O)(=O)c2ccccn2)CC1=O [RELACATIB]
- IC50 (Cathepsin S [8]): 8 nM
- IC50 (Cathepsin B [13]): 14 nM
- IC50 (Osteoclast): 15 nM

Structure (SMILES): CC(C)C[C@H](N[C@@H](c1ccc(-c2ccc(S(C)(=O)=O)cc2)cc1)C(F)(F)F)C(=O)N[C@@H](C)C#N
- IC50 (Procathepsin L [5]): 3390 nM
- IC50 (Cathepsin S [6]): 2240 nM
- IC50 (Cathepsin B [7]): > 10000 nM
- IC50 (Cathepsin K [4]): 1.2 nM
